Data taken from article PMC4725056 (Nature chemistry, 2015).

Assays:
Type in all cases: cell-based, human
[1] = tested on: H1299 cells; experiment: Total cellular copper content by inductively coupled plasma mass spectrometry; settings: copper chelator control
Procedure, shortened: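 Total cellular copper in H1299 cells measured by inductively coupled plasma mass spectrometry after test-compound treatment; tetrathiomolybdate served as the copper-chelator control.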

[2] = tested on: lung cancer H1299 cells; experiment: Cell proliferation; settings: DC_AC50 (10 μM)
[3] = tested on: H1299 cells; experiment: Measurement of ROS production; settings: pretreated with 1 mM or 3 mM NAC for one hour, followed by 5 μM DC_AC50 for 12 hours
[4] = tested on: p-AMPK and p-ACC1 in H1299 cells; experiment: AMPK and ACC1 phosphorylation; settings: together with DC_AC50 (10 μM), 12 hours
[5] = tested on: H1299 cells; experiment: Lipid biosynthesis; settings: 10 μM compound C together with DC_AC50

Row | SMILES | decrease of the total cellular copper content [1] [%] | rescue of cell-proliferation inhibition by DC_AC50 [2] | rescue of DC_AC50-induced ROS increase [3] | rescue of DC_AC50-induced AMPK and ACC1 phosphorylation [4] | rescue of lipid biosynthesis reduced by DC_AC50 [5]
1 | [SH-].[SH-].[S]=[Mo]=[S] [TM, tetrathiomolybdate] | ~40 | – | – | – | –
2 | CC(=O)N[C@@H](CS)C(=O)O [NAC, N-acetyl-L-cysteine] | – | partially rescued | rescued almost completely | failed to rescue | –
3 | c1cc(-c2cnn3cc(-c4ccc(OCCN5CCCCC5)cc4)cnc23)ccn1 [compound C] | – | partially rescued | – | almost completely reversed | recovered
